In brackets after ≈: the same amount, converted by molar mass.
Assays:
[1] = AUC (0 to infinity) in cynomolgus monkey at 1 mg/kg, po; format: ADME, organism-based, Macaca fascicularis; set-up: dose 1 mg/kg, time infinity, route oral; details: in vivo
Summary of the method: (§1)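 Single 1 mg/kg dose given IV or PO to rats, dogs and monkeys. Plasma pharmacokinetic parameters were derived and reported as mean SD, N = 4.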

[2] = Half life in hepatocytes (unknown origin); format: ADME, cell-based, Hepatocyte
[3] = Oral bioavailability in cynomolgus monkey at 1 mg/kg; format: ADME, organism-based, Macaca fascicularis; details: in vivo; summary of the method: as §1
[4] = Elimination half life in Sprague-Dawley rat at 1 mg/kg, po; format: ADME, organism-based; details: in vivo, read-out: beta t1/2 (converted); summary of the method: as §1
[5] = Volume of distribution at steady state in Beagle dog at 1 mg/kg, iv; format: ADME, organism-based, Canis lupus familiaris; details: in vivo, read-out: Vdss
Summary of the method: (§2)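 A single intravenous injection at 1 mg/kg was given. Plasma concentration–time data gave total clearance (CL_total, mL/min/kg) and steady-state volume of distribution (Vd_ss, L/kg). Values are mean SD of N = 4 animals per species.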

[6] = Oral bioavailability in Sprague-Dawley rat at 1 mg/kg; format: ADME, organism-based; details: in vivo; summary of the method: as §1
[7] = AUC (0 to infinity) in Sprague-Dawley rat at 1 mg/kg, po; format: ADME, organism-based; set-up: dose 1 mg/kg, route oral, time infinity; details: in vivo; summary of the method: as §1
[8] = Cmax in Sprague-Dawley rat at 1 mg/kg, po; format: ADME, organism-based; set-up: dose 1 mg/kg, route oral; details: in vivo; summary of the method: as §1
[9] = Elimination half life in cynomolgus monkey at 1 mg/kg, iv; format: ADME, organism-based, Macaca fascicularis; details: in vivo, read-out: beta t1/2 (converted); summary of the method: as §1
[10] = test system: CYP1A; experiment: Inhibition of CYP1A (unknown origin) at 1 uM relative to control; format: ADME; details: human
Summary of the method: (§3)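 CYP1A, CYP2C9, CYP2C19, CYP2D6 and CYP3A activities were each tested with 1 µM test article. Results are given as percent inhibition of enzyme activity.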

[11] = Antagonist activity at human DP receptor
[12] = target: Prostaglandin E2 receptor EP4 subtype (Homo sapiens, UniProt P35408); experiment: Antagonist activity at human EP4 receptor expressed in HEK293 cells assessed as inhibition of PGE2-induced cAMP level by HTS assay; format: functional, cell-based
[13] = Lipophilicity, log D of the compound at pH 6.5; format: physicochemical; details: buffer
[14] = Lipophilicity, log D of the compound at pH 1.2; format: physicochemical; details: buffer
[15] = Solubility of the compound in pH 5.8 water for injection; format: physicochemical
[16] = test system: CYP3A; experiment: Inhibition of CYP3A (unknown origin) at 1 uM relative to control; format: ADME; details: human; summary of the method: as §3
[17] = Total clearance in Sprague-Dawley rat at 1 mg/kg, iv; format: ADME, organism-based; details: in vivo; summary of the method: as §2
[18] = Solubility of the compound in pH 6.5 PBS; format: physicochemical
[19] = Elimination half life in Beagle dog at 1 mg/kg, iv; format: ADME, organism-based, Canis lupus familiaris; details: in vivo, read-out: beta t1/2 (converted); summary of the method: as §1
[20] = target: Prostaglandin E2 receptor EP4 subtype (Rattus norvegicus, UniProt P43114); experiment: Antagonist activity at rat recombinant EP4 receptor
[21] = Volume of distribution at steady state in Sprague-Dawley rat at 1 mg/kg, iv; format: ADME, organism-based; details: in vivo, read-out: Vdss; summary of the method: as §2
[22] = Cmax in Beagle dog at 1 mg/kg, po; format: ADME, organism-based, Canis lupus familiaris; set-up: dose 1 mg/kg, route oral; details: in vivo; summary of the method: as §1
[23] = Elimination half life in Beagle dog at 1 mg/kg, po; format: ADME, organism-based, Canis lupus familiaris; details: in vivo, read-out: beta t1/2 (converted); summary of the method: as §1
[24] = target: T1, Prostaglandin E2 receptor EP1 subtype (Homo sapiens, UniProt P34995); experiment: Antagonist activity at human EP1 receptor
T1 sequence (P34995 whole entry): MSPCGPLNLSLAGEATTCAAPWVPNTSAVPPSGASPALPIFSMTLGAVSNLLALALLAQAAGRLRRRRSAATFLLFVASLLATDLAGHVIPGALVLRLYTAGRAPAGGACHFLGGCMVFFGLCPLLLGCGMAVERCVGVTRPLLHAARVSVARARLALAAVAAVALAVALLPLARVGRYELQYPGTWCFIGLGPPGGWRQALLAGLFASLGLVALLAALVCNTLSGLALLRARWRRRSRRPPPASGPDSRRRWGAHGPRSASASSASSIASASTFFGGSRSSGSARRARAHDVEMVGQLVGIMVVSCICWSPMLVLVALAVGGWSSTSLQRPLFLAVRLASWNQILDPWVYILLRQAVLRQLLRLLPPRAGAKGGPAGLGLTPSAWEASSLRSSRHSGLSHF

Chain of Prostaglandin E2 receptor EP4 subtype (Homo sapiens, UniProt P35408) (P35408 whole entry): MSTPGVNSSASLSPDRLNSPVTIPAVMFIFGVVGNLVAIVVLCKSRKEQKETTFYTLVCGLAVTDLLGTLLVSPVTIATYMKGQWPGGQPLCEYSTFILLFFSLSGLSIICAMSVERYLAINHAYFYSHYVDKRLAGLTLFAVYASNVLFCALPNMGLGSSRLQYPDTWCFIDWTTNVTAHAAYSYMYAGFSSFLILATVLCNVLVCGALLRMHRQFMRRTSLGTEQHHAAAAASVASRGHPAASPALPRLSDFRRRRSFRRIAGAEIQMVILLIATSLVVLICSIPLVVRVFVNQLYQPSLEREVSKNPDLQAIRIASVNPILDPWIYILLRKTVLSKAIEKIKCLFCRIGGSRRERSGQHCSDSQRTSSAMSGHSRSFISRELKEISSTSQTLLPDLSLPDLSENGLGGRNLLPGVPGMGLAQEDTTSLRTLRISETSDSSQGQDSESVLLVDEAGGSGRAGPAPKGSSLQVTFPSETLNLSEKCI
Chain of Prostaglandin E2 receptor EP4 subtype (Rattus norvegicus, UniProt P43114) (P43114 whole entry): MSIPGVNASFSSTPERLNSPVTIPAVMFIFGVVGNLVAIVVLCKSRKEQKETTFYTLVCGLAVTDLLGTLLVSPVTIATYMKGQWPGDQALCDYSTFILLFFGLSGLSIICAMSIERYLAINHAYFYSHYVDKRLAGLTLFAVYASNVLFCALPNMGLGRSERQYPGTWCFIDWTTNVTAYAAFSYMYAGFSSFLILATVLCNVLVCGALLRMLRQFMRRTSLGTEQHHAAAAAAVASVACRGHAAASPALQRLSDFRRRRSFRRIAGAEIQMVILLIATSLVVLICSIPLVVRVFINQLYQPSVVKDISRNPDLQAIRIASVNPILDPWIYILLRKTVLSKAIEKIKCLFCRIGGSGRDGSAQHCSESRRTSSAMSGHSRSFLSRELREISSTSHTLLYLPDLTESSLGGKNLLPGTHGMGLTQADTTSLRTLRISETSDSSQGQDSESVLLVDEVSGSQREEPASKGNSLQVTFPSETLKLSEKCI

AUC(0-inf) [1]: 2460 ng·h/mL
half-life [2]: > 6 h
bioavailability [3]: 73.3%
half-life [4]: 3.71 h
Vd [5]: 1.21 L/kg
bioavailability [6]: 73.6%
AUC(0-inf) [7]: 7090 ng·h/mL
Cmax [8]: 994 ng/mL
half-life [9]: 14.5 h
inhibition at 1 µM [10]: < 5%
Ki [11]: > 6 µM
A2 [12]: 1.1 nM
IC50 [12]: 0.0163 µM
Kb ([12]; read-out: pA2 (converted)): 0.00107 µM
logD [13]: 1.5
logD [14]: 3.8
solubility [15]: 4.3 µg/mL (≈ 10.4 µM)
inhibition at 1 µM [16]: < 5%
clearance [17]: 1.75 mL/min/kg
solubility [18]: 73 µg/mL (≈ 176 µM)
half-life [19]: 8.43 h
Ki [20]: 0.0061 µM
Vd [21]: 0.593 L/kg
Cmax [22]: 1450 ng/mL
half-life [23]: 7.95 h
IC50 [24]: > 20 µM
Ki [24]: > 6 µM
SMILES: C[C@H](NC(=O)c1cc(Cl)cnc1Oc1cccc(F)c1)c1ccc(C(=O)O)cc1

Reference: ChEMBL document CHEMBL3994644, “Discovery of AAT-008, a novel, potent, and selective prostaglandin EP4 receptor antagonist” (Bioorg Med Chem Lett, 2017)
